In ChEMBL document CHEMBL4311965, “Antimicrobial activity of amphipathic α,α-disubstituted β-amino amide derivatives against ESBL - CARBA producing multi-resistant bacteria; effect of halogenation, lipophilicity and cationic character” (Eur J Med Chem, 2019):
In brackets after ≈: the same amount, converted by molar mass.

Legend:
[1] = system: Klebsiella pneumoniae; assay: Antibacterial activity against multidrug-resistant Klebsiella pneumoniae 50531633 producing New Delhi metallo-beta-lactamase-1 and oxcillinase-181 cultured in MHB medium assessed as reduction in bacterial growth incubated for 24 hrs by microdilution susceptibility test; format: functional; settings: Klebsiella pneumoniae, 50531633, 24 h
Outline: (§1)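 Broth microdilution per CLSI M07-A9 (modified). Working solutions made from concentrated DMSO stocks kept at r.t., diluted in double-distilled water, final DMSO <1%. Inoculum 1–1.2 x 10⁶ cells/mL in Mueller-Hinton broth, mixed 1:1 with compound. 37 °C, 24 h, four parallels. Read as OD₆₀₀. Where precipitation left residual OD, the point of major OD decrease was taken as the inhibitory concentration.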

[2] = system: Acinetobacter baumannii; assay: Antibacterial activity against multidrug-resistant Acinetobacter baumannii K55-13 producing oxcillinase-24 cultured in MHB medium assessed as reduction in bacterial growth incubated for 24 hrs by microdilution susceptibility test; format: functional; settings: K55-13, 24 h; outline: as §1
[3] = system: Acinetobacter baumannii; assay: Antibacterial activity against multidrug-resistant Acinetobacter baumannii K44-35 producing oxcillinase-23 cultured in MHB medium assessed as reduction in bacterial growth incubated for 24 hrs by microdilution susceptibility test; format: functional; settings: K44-35, 24 h; outline: as §1
[4] = system: Escherichia coli; assay: Antibacterial activity against multidrug-resistant Escherichia coli 50739822 producing New Delhi metallo-beta-lactamase-1 cultured in MHB medium assessed as reduction in bacterial growth incubated for 24 hrs by microdilution susceptibility test; format: functional; settings: Escherichia coli, 50739822, 24 h; outline: as §1
[5] = system: Klebsiella pneumoniae; assay: Antibacterial activity against multidrug-resistant Klebsiella pneumoniae K47-25 producing carbapenemase-2 cultured in MHB medium assessed as reduction in bacterial growth incubated for 24 hrs by microdilution susceptibility test; format: functional; settings: K47-25, 24 h; outline: as §1
[6] = system: Escherichia coli; assay: Antibacterial activity against multidrug-resistant Escherichia coli 50579417 producing oxcillinase-48 cultured in MHB medium assessed as reduction in bacterial growth incubated for 24 hrs by microdilution susceptibility test; format: functional; settings: Escherichia coli, 50579417, 24 h; outline: as §1
[7] = system: MRC5; assay: Cytotoxicity against human MRC5 cells assessed as reduction in cell viability incubated for 4 hrs by CellTiter 96 Aqueous One Solution Reagent based assay; settings: MRC5, 4 h
Outline: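 HepG2 and MRC-5 cells seeded at 35 000 and 15 000 cells/well respectively, then held overnight at 37 °C, 5% CO₂. Compounds in serum-free MEM Earle's applied for 4 h. MTS reagent (CellTiter 96 AQueous One) added for a further 1 h, absorbance read at 485 nm. Survival expressed relative to medium (negative) and Triton X-100 (positive) controls.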

[8] = system: Staphylococcus aureus; assay: Antibacterial activity against multidrug-resistant Staphylococcus aureus 85/2082 cultured in MHB medium assessed as reduction in bacterial growth incubated for 24 hrs by microdilution susceptibility test; format: functional; settings: 85/2082, 24 h; outline: as §1
[9] = system: Erythrocyte; assay: Hemolytic activity against human RBC incubated for 1 hr; format: cell-based
Outline: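 Heparinized human blood washed three times in warm PBS and set to 10% hct. Erythrocytes at 1% v/v final, with compound in PBS (DMSO <1%), shaken 1 h at 37 °C and then centrifuged. Supernatant absorbance read at 405 and 545 nm after PBS background subtraction. Haemolysis taken relative to 1% Triton X-100. Three independent replicates, EC50 averaged.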

[10] = system: Acinetobacter baumannii; assay: Antibacterial activity against multidrug-resistant Acinetobacter baumannii K47-42 producing oxcillinase-23 cultured in MHB medium assessed as reduction in bacterial growth incubated for 24 hrs by microdilution susceptibility test; format: functional; settings: K47-42, 24 h; outline: as §1
[11] = system: Escherichia coli; assay: Antibacterial activity against multidrug-resistant Escherichia coli 50676002 producing New Delhi metallo-beta-lactamase-1 cultured in MHB medium assessed as reduction in bacterial growth incubated for 24 hrs by microdilution susceptibility test; format: functional; settings: Escherichia coli, 50676002, 24 h; outline: as §1
[12] = system: Corynebacterium glutamicum; assay: Antibacterial activity against Corynebacterium glutamicum ATCC 13032 cultured in MHB medium assessed as no bacterial growth incubated at 20 degC for 24 hrs by microdilution susceptibility test; format: functional; settings: ATCC 13032, 24 h
Outline: (§2)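 Broth microdilution per CLSI M07-A9 with modifications. Inoculum about 2.5–3 x 10⁴ cells/mL in Mueller-Hinton broth, mixed 1:1 with test derivative. DMSO stocks diluted in double-distilled water, final DMSO <1%. Incubation 24 h at 37 °C (20 °C for C. glutamicum). Growth and sterility controls included; oxytetracycline reference.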

[13] = system: Enterococcus faecium; assay: Antibacterial activity against multidrug-resistant Enterococcus faecium K36-18 cultured in BHIB medium assessed as reduction in bacterial growth incubated for 24 hrs by microdilution susceptibility test; format: functional; settings: K36-18, 24 h
Outline: (§3)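 Enterococci grown in Brain Heart Infusion broth, otherwise broth microdilution per CLSI M07-A9 (modified). Concentrated DMSO stocks kept at r.t. and diluted in double-distilled water, final DMSO <1%. Inoculum 1–1.2 x 10⁶ cells/mL mixed 1:1 with compound. 37 °C, 24 h, four parallels. OD₆₀₀ read-out, lowest concentration with no growth.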

[14] = system: Pseudomonas aeruginosa; assay: Antibacterial activity against multidrug-resistant Pseudomonas aeruginosa 50692520 producing Verona integron encoded metallo beta-lactamse cultured in MHB medium assessed as reduction in bacterial growth incubated for 24 hrs by microdilution susceptibility test; format: functional; settings: Pseudomonas aeruginosa, 50692520, 24 h; outline: as §1
[15] = system: Acinetobacter baumannii; assay: Antibacterial activity against multidrug-resistant Acinetobacter baumannii K12-21 producing oxcillinase-58 cultured in MHB medium assessed as reduction in bacterial growth incubated for 24 hrs by microdilution susceptibility test; format: functional; settings: K12-21, 24 h; outline: as §1
[16] = system: Escherichia coli; assay: Antibacterial activity against Escherichia coli ATCC 25922 cultured in MHB medium assessed as no bacterial growth incubated at 37 degC for 24 hrs by microdilution susceptibility test; format: functional; settings: ATCC 25922, 24 h; outline: as §2
[17] = system: Staphylococcus aureus; assay: Antibacterial activity against multidrug-resistant Staphylococcus aureus NCTC 10442 cultured in MHB medium assessed as reduction in bacterial growth incubated for 24 hrs by microdilution susceptibility test; format: functional; settings: NCTC 10442, 24 h; outline: as §1
[18] = system: Pseudomonas aeruginosa; assay: Antibacterial activity against multidrug-resistant Pseudomonas aeruginosa K34-73 producing Verona integron encoded metallo beta-lactamse-4 cultured in MHB medium assessed as reduction in bacterial growth incubated for 24 hrs by microdilution susceptibility test; format: functional; settings: K34-73, 24 h; outline: as §1
[19] = system: Klebsiella pneumoniae; assay: Antibacterial activity against multidrug-resistant Klebsiella pneumoniae 50625602 producing oxcillinase-245 cultured in MHB medium assessed as reduction in bacterial growth incubated for 24 hrs by microdilution susceptibility test; format: functional; settings: Klebsiella pneumoniae, 50625602, 24 h; outline: as §1
[20] = system: Enterococcus faecium; assay: Antibacterial activity against multidrug-resistant Enterococcus faecium 50758899 cultured in BHIB medium assessed as reduction in bacterial growth incubated for 24 hrs by microdilution susceptibility test; format: functional; settings: Enterococcus faecium, 50758899, 24 h; outline: as §3
[21] = system: Acinetobacter baumannii; assay: Antibacterial activity against multidrug-resistant Acinetobacter baumannii K63-58 producing oxcillinase-23 cultured in MHB medium assessed as reduction in bacterial growth incubated for 24 hrs by microdilution susceptibility test; format: functional; settings: K63-58, 24 h; outline: as §1
[22] = system: Staphylococcus aureus; assay: Antibacterial activity against multidrug-resistant Staphylococcus aureus IHT 99040 cultured in MHB medium assessed as reduction in bacterial growth incubated for 24 hrs by microdilution susceptibility test; format: functional; settings: IHT 99040, 24 h; outline: as §1

Compound | MIC [1] [µg/mL] | MIC [2] [µg/mL] | MIC [3] [µg/mL] | MIC [4] [µg/mL] | MIC [5] [µg/mL] | MIC [6] [µg/mL] | MIC [8] [µg/mL] | EC50 [9] [µg/mL] | MIC [10] [µg/mL] | MIC [11] [µg/mL] | MIC [12] [µg/mL] | MIC [13] [µg/mL] | MIC [14] [µg/mL] | MIC [15] [µg/mL] | MIC [16] [µg/mL] | MIC [17] [µg/mL] | MIC [18] [µg/mL] | MIC [19] [µg/mL] | MIC [20] [µg/mL] | MIC [21] [µg/mL] | other results
NCCNC(=O)C(CN)(Cc1cc(C(F)(F)F)cc(C(F)(F)F)c1)Cc1cc(C(F)(F)F)cc(C(F)(F)F)c1 | 16 (≈ 27.4 µM) | 16 (≈ 27.4 µM) | 16 (≈ 27.4 µM) | 16 (≈ 27.4 µM) | 32 (≈ 54.8 µM) | 16 (≈ 27.4 µM) | 16 (≈ 27.4 µM) | 48 (≈ 82.3 µM) | 16 (≈ 27.4 µM) | 16 (≈ 27.4 µM) | 1 (≈ 1.71 µM) | 8 (≈ 13.7 µM) | > 32 | 8 (≈ 13.7 µM) | 4 (≈ 6.86 µM) | 16 (≈ 27.4 µM) | 32 (≈ 54.8 µM) | 16 (≈ 27.4 µM) | 4 (≈ 6.86 µM) | 8 (≈ 13.7 µM) | EC50 [7]: 11 µg/mL (≈ 18.9 µM); MIC [22]: 8 µg/mL (≈ 13.7 µM)
NCCNCC(CN)(Cc1ccc(F)c2ccccc12)Cc1ccc(F)c2ccccc12 | 4 (≈ 9.23 µM) | 16 (≈ 36.9 µM) | 8 (≈ 18.5 µM) | 4 (≈ 9.23 µM) | 8 (≈ 18.5 µM) | 8 (≈ 18.5 µM) | 4 (≈ 9.23 µM) | 27 (≈ 62.3 µM) | 16 (≈ 36.9 µM) | 8 (≈ 18.5 µM) | 1 (≈ 2.31 µM) | 4 (≈ 9.23 µM) | 16 (≈ 36.9 µM) | 8 (≈ 18.5 µM) | 4 (≈ 9.23 µM) | 4 (≈ 9.23 µM) | 16 (≈ 36.9 µM) | 8 (≈ 18.5 µM) | 4 (≈ 9.23 µM) | 8 (≈ 18.5 µM) | EC50 [7]: 9 µg/mL (≈ 20.8 µM); MIC [22]: 8 µg/mL (≈ 18.5 µM)
NCCNCC(CN)(Cc1cc(Br)cc(Br)c1)Cc1cc(Br)cc(Br)c1 | 8 (≈ 13 µM) | 8 (≈ 13 µM) | 8 (≈ 13 µM) | 8 (≈ 13 µM) | 8 (≈ 13 µM) | 16 (≈ 26.1 µM) | 8 (≈ 13 µM) | 24 (≈ 39.1 µM) | 16 (≈ 26.1 µM) | 8 (≈ 13 µM) | 1 (≈ 1.63 µM) | 8 (≈ 13 µM) | 32 (≈ 52.2 µM) | 16 (≈ 26.1 µM) | 4 (≈ 6.52 µM) | 4 (≈ 6.52 µM) | 16 (≈ 26.1 µM) | 16 (≈ 26.1 µM) | 4 (≈ 6.52 µM) | 8 (≈ 13 µM) | EC50 [7]: 15 µg/mL (≈ 24.5 µM); MIC [22]: 8 µg/mL (≈ 13 µM)
NCCNC(=O)C(CN)(Cc1cc(Br)cc(Br)c1)Cc1cc(Br)cc(Br)c1 | 16 (≈ 25.5 µM) | 16 (≈ 25.5 µM) | 32 (≈ 51 µM) | 8 (≈ 12.8 µM) | 16 (≈ 25.5 µM) | 8 (≈ 12.8 µM) | 8 (≈ 12.8 µM) | 58 (≈ 92.5 µM) | 16 (≈ 25.5 µM) | 16 (≈ 25.5 µM) | 2 (≈ 3.19 µM) | 8 (≈ 12.8 µM) | > 32 | 32 (≈ 51 µM) | 4 (≈ 6.38 µM) | 8 (≈ 12.8 µM) | 32 (≈ 51 µM) | 8 (≈ 12.8 µM) | 8 (≈ 12.8 µM) | 32 (≈ 51 µM) | EC50 [7]: 17 µg/mL (≈ 27.1 µM); MIC [22]: 16 µg/mL (≈ 25.5 µM)
N=C(N)NCCNC(=O)C(CNC(=N)N)(Cc1ccc(F)c2ccccc12)Cc1ccc(F)c2ccccc12 | > 32 | > 32 | > 32 | 32 (≈ 60.2 µM) | > 32 | 32 (≈ 60.2 µM) | 4 (≈ 7.52 µM) | 329 (≈ 619 µM) | > 32 | 32 (≈ 60.2 µM) | 0.5 (≈ 0.941 µM) | 16 (≈ 30.1 µM) | > 32 | > 32 | 16 (≈ 30.1 µM) | 4 (≈ 7.52 µM) | > 32 | > 32 | 16 (≈ 30.1 µM) | > 32 | MIC [22]: 4 µg/mL (≈ 7.52 µM)
